{"source": "ChEMBL document CHEMBL5303300", "about": "“EUbOPEN Chemogenomics Library - Multiplex” (2023)", "key": {"HEK-293T": {"system": "HEK-293T", "test": "Multiplex assay against HEK293T", "format": "toxicity, cell-based", "settings": "human, number of replicates 2", "method_in_brief": "(§1)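 With compound added, live cells were imaged on a CQ1 microscope at 37°C and 5% CO2; staining with Hoechst33342, BioTracker Green Microtubule Cytoskeleton Dye, MitoTracker Red and Annexin V Alexa Fluor 680 had been done at seeding. The CellPathfinder machine-learning gating scheme split cells into Hoechst high-intensity objects or normal cells, normal cells into healthy, pyknosed or fragmented nuclei, and pyknosed cells into mitotic or apoptotic. The tubulin, mitochondrial-mass and membrane-permeability phenotypes are per cents of healthy-nucleus cells.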"}, "U2OS": {"system": "U2OS", "test": "Multiplex assay against U2OS", "format": "toxicity, cell-based", "settings": "human, number of replicates 2", "method_in_brief": "as §1"}, "[1]": {"settings": "12 h, 1 µM, compound concentration 1 uM"}, "[2]": {"settings": "12 h, 10 µM, compound concentration 10 uM"}, "[3]": {"settings": "24 h, 1 µM, compound concentration 1 uM"}, "[4]": {"settings": "24 h, 10 µM, compound concentration 10 uM"}, "[5]": {"settings": "48 h, 1 µM, compound concentration 1 uM"}, "[6]": {"settings": "48 h, 10 µM, compound concentration 10 uM"}}, "note": "Values joined by “and” are separate entries in the source; they are usually repeats but may differ in a detail not shown here. Identical values can stand only once.", "data": [{"smiles": "CN(C)C/C=C/C(=O)Nc1ccc(C(=O)Nc2cccc(Nc3ncc(Cl)c(-c4c[nH]c5ccccc45)n3)c2)cc1", "values": [{"measurement": "Population Apoptotic (%)", "setting": "HEK-293T; [1]", "result": "42% and 60%"}, {"measurement": "Population Fragmented Nuclei (%)", "setting": "HEK-293T; [1]", "result": "2% and 4%"}, {"measurement": "Population Healthy Nuclei (%)", "setting": "HEK-293T; [1]", "result": "51% and 52%"}, {"measurement": "Population Hoechst High Intensity Objects (%)", "setting": "HEK-293T; [1]", "result": "23% and 21%"}, {"measurement": "Population Membrane Permeable-Phenotype (%)", "setting": "HEK-293T; [1]", "result": "9% and 14%"}, {"measurement": "Population Mitochondria Different-Phenotype (%)", "setting": "HEK-293T; [1]", "result": "37% and 41%"}, {"measurement": "Population Mitotic Cells (%)", "setting": "HEK-293T; [1]", "result": "57% and 40%"}, {"measurement": "Population Normal (%)", "setting": "HEK-293T; [1]", "result": "76% and 78%"}, {"measurement": "Population Pyknosed Nuclei (%)", "setting": "HEK-293T; [1]", "result": "46% and 43%"}, {"measurement": "Population Tubulin-Different-Phenotype (%)", "setting": "HEK-293T; [1]", "result": "89% and 83%"}, {"measurement": "Total Cell Count", "setting": "HEK-293T; [1]", "result": "442 and 379"}, {"measurement": "Population Apoptotic (%)", "setting": "HEK-293T; [2]", "result": "52% and 73%"}, {"measurement": "Population Fragmented Nuclei (%)", "setting": "HEK-293T; [2]", "result": "3% and 2%"}, {"measurement": "Population Healthy Nuclei (%)", "setting": "HEK-293T; [2]", "result": "61% and 57%"}, {"measurement": "Population Hoechst High Intensity Objects (%)", "setting": "HEK-293T; [2]", "result": "17% and 19%"}, {"measurement": "Population Membrane Permeable-Phenotype (%)", "setting": "HEK-293T; [2]", "result": "10% and 5%"}, {"measurement": "Population Mitochondria Different-Phenotype (%)", "setting": "HEK-293T; [2]", "result": "26% and 31%"}, {"measurement": "Population Mitotic Cells (%)", "setting": "HEK-293T; [2]", "result": "47% and 26%"}, {"measurement": "Population Normal (%)", "setting": "HEK-293T; [2]", "result": "82% and 80%"}, {"measurement": "Population Pyknosed Nuclei (%)", "setting": "HEK-293T; [2]", "result": "35% and 40%"}, {"measurement": "Population Tubulin-Different-Phenotype (%)", "setting": "HEK-293T; [2]", "result": "91% and 95%"}, {"measurement": "Total Cell Count", "setting": "HEK-293T; [2]", "result": "459 and 452"}, {"measurement": "Population Apoptotic (%)", "setting": "HEK-293T; [3]", "result": "61% and 75%"}, {"measurement": "Population Fragmented Nuclei (%)", "setting": "HEK-293T; [3]", "result": "4% and 5%"}, {"measurement": "Population Healthy Nuclei (%)", "setting": "HEK-293T; [3]", "result": "43% and 50%"}, {"measurement": "Population Hoechst High Intensity Objects (%)", "setting": "HEK-293T; [3]", "result": "24% and 23%"}, {"measurement": "Population Membrane Permeable-Phenotype (%)", "setting": "HEK-293T; [3]", "result": "10% and 5%"}, {"measurement": "Population Mitochondria Different-Phenotype (%)", "setting": "HEK-293T; [3]", "result": "44% and 45%"}, {"measurement": "Population Mitotic Cells (%)", "setting": "HEK-293T; [3]", "result": "38% and 24%"}, {"measurement": "Population Normal (%)", "setting": "HEK-293T; [3]", "result": "75% and 76%"}, {"measurement": "Population Pyknosed Nuclei (%)", "setting": "HEK-293T; [3]", "result": "51% and 43%"}, {"measurement": "Population Tubulin-Different-Phenotype (%)", "setting": "HEK-293T; [3]", "result": "84% and 77%"}, {"measurement": "Total Cell Count", "setting": "HEK-293T; [3]", "result": "394 and 349"}, {"measurement": "Population Apoptotic (%)", "setting": "HEK-293T; [4]", "result": "67% and 83%"}, {"measurement": "Population Fragmented Nuclei (%)", "setting": "HEK-293T; [4]", "result": "6% and 4%"}, {"measurement": "Population Healthy Nuclei (%)", "setting": "HEK-293T; [4]", "result": "49% and 46%"}, {"measurement": "Population Hoechst High Intensity Objects (%)", "setting": "HEK-293T; [4]", "result": "19% and 20%"}, {"measurement": "Population Membrane Permeable-Phenotype (%)", "setting": "HEK-293T; [4]", "result": "9% and 3%"}, {"measurement": "Population Mitochondria Different-Phenotype (%)", "setting": "HEK-293T; [4]", "result": "22% and 35%"}, {"measurement": "Population Mitotic Cells (%)", "setting": "HEK-293T; [4]", "result": "32% and 16%"}, {"measurement": "Population Normal (%)", "setting": "HEK-293T; [4]", "result": "80% and 79%"}, {"measurement": "Population Pyknosed Nuclei (%)", "setting": "HEK-293T; [4]", "result": "43% and 48%"}, {"measurement": "Population Tubulin-Different-Phenotype (%)", "setting": "HEK-293T; [4]", "result": "87% and 94%"}, {"measurement": "Total Cell Count", "setting": "HEK-293T; [4]", "result": "472 and 454"}, {"measurement": "Population Apoptotic (%)", "setting": "HEK-293T; [5]", "result": "79% and 73%"}, {"measurement": "Population Fragmented Nuclei (%)", "setting": "HEK-293T; [5]", "result": "8% and 7%"}, {"measurement": "Population Healthy Nuclei (%)", "setting": "HEK-293T; [5]", "result": "49% and 42%"}, {"measurement": "Population Hoechst High Intensity Objects (%)", "setting": "HEK-293T; [5]", "result": "20% and 22%"}, {"measurement": "Population Membrane Permeable-Phenotype (%)", "setting": "HEK-293T; [5]", "result": "3% and 7%"}, {"measurement": "Population Mitochondria Different-Phenotype (%)", "setting": "HEK-293T; [5]", "result": "43% and 55%"}, {"measurement": "Population Mitotic Cells (%)", "setting": "HEK-293T; [5]", "result": "20% and 26%"}, {"measurement": "Population Normal (%)", "setting": "HEK-293T; [5]", "result": "79% and 77%"}, {"measurement": "Population Pyknosed Nuclei (%)", "setting": "HEK-293T; [5]", "result": "42% and 49%"}, {"measurement": "Population Tubulin-Different-Phenotype (%)", "setting": "HEK-293T; [5]", "result": "63% and 74%"}, {"measurement": "Total Cell Count", "setting": "HEK-293T; [5]", "result": "354 and 385"}, {"measurement": "Population Apoptotic (%)", "setting": "HEK-293T; [6]", "result": "79% and 85%"}, {"measurement": "Population Fragmented Nuclei (%)", "setting": "HEK-293T; [6]", "result": "8% and 7%"}, {"measurement": "Population Healthy Nuclei (%)", "setting": "HEK-293T; [6]", "result": "36% and 31%"}, {"measurement": "Population Hoechst High Intensity Objects (%)", "setting": "HEK-293T; [6]", "result": "21% and 19%"}, {"measurement": "Population Membrane Permeable-Phenotype (%)", "setting": "HEK-293T; [6]", "result": "7% and 3%"}, {"measurement": "Population Mitochondria Different-Phenotype (%)", "setting": "HEK-293T; [6]", "result": "33% and 41%"}, {"measurement": "Population Mitotic Cells (%)", "setting": "HEK-293T; [6]", "result": "20% and 14%"}, {"measurement": "Population Normal (%)", "setting": "HEK-293T; [6]", "result": "78% and 80%"}, {"measurement": "Population Pyknosed Nuclei (%)", "setting": "HEK-293T; [6]", "result": "54% and 60%"}, {"measurement": "Population Tubulin-Different-Phenotype (%)", "setting": "HEK-293T; [6]", "result": "82% and 97%"}, {"measurement": "Total Cell Count", "setting": "HEK-293T; [6]", "result": "449 and 445"}, {"measurement": "Population Apoptotic (%)", "setting": "U2OS; [1]", "result": "81% and 93%"}, {"measurement": "Population Fragmented Nuclei (%)", "setting": "U2OS; [1]", "result": "12% and 3%"}, {"measurement": "Population Healthy Nuclei (%)", "setting": "U2OS; [1]", "result": "53% and 73%"}, {"measurement": "Population Hoechst High Intensity Objects (%)", "setting": "U2OS; [1]", "result": 0, "unit": "%"}, {"measurement": "Population Membrane Permeable-Phenotype (%)", "setting": "U2OS; [1]", "result": "0% and 2%"}, {"measurement": "Population Mitochondria Different-Phenotype (%)", "setting": "U2OS; [1]", "result": "0% and 4%"}, {"measurement": "Population Mitotic Cells (%)", "setting": "U2OS; [1]", "result": "18% and 6%"}, {"measurement": "Population Normal (%)", "setting": "U2OS; [1]", "result": 100, "unit": "%"}, {"measurement": "Population Pyknosed Nuclei (%)", "setting": "U2OS; [1]", "result": "34% and 22%"}, {"measurement": "Population Tubulin-Different-Phenotype (%)", "setting": "U2OS; [1]", "result": "64% and 72%"}, {"measurement": "Population Apoptotic (%)", "setting": "U2OS; [2]", "result": "96% and 89%"}, {"measurement": "Population Fragmented Nuclei (%)", "setting": "U2OS; [2]", "result": "17% and 9%"}, {"measurement": "Population Healthy Nuclei (%)", "setting": "U2OS; [2]", "result": "35% and 56%"}, {"measurement": "Population Hoechst High Intensity Objects (%)", "setting": "U2OS; [2]", "result": 0, "unit": "%"}, {"measurement": "Population Membrane Permeable-Phenotype (%)", "setting": "U2OS; [2]", "result": "18% and 17%"}, {"measurement": "Population Mitochondria Different-Phenotype (%)", "setting": "U2OS; [2]", "result": "4% and 11%"}, {"measurement": "Population Mitotic Cells (%)", "setting": "U2OS; [2]", "result": "3% and 10%"}, {"measurement": "Population Normal (%)", "setting": "U2OS; [2]", "result": 100, "unit": "%"}, {"measurement": "Population Pyknosed Nuclei (%)", "setting": "U2OS; [2]", "result": "46% and 34%"}, {"measurement": "Population Tubulin-Different-Phenotype (%)", "setting": "U2OS; [2]", "result": "40% and 48%"}, {"measurement": "Population Apoptotic (%)", "setting": "U2OS; [3]", "result": "83% and 94%"}, {"measurement": "Population Fragmented Nuclei (%)", "setting": "U2OS; [3]", "result": "17% and 9%"}, {"measurement": "Population Healthy Nuclei (%)", "setting": "U2OS; [3]", "result": "31% and 40%"}, {"measurement": "Population Hoechst High Intensity Objects (%)", "setting": "U2OS; [3]", "result": "0% and 1%"}, {"measurement": "Population Mitochondria Different-Phenotype (%)", "setting": "U2OS; [3]", "result": "27% and 12%"}, {"measurement": "Population Normal (%)", "setting": "U2OS; [3]", "result": "100% and 98%"}, {"measurement": "Population Pyknosed Nuclei (%)", "setting": "U2OS; [3]", "result": "51% and 50%"}]}]}
